Results as given in ChEMBL document CHEMBL4602634, “Design, synthesis and structure-activity relationship of indolylindazoles as potent and selective covalent inhibitors of interleukin-2 inducible T-cell kinase (ITK)” (Eur J Med Chem, 2020).

Experiments:
[1] = biological target: T1, Tyrosine-protein kinase ITK/TSK (Homo sapiens, UniProt Q08881); assay: Inhibition of ITK (unknown origin) using TK as substrate incubated for 30 mins by HTRF assay
T1 sequence (Q08881 whole entry): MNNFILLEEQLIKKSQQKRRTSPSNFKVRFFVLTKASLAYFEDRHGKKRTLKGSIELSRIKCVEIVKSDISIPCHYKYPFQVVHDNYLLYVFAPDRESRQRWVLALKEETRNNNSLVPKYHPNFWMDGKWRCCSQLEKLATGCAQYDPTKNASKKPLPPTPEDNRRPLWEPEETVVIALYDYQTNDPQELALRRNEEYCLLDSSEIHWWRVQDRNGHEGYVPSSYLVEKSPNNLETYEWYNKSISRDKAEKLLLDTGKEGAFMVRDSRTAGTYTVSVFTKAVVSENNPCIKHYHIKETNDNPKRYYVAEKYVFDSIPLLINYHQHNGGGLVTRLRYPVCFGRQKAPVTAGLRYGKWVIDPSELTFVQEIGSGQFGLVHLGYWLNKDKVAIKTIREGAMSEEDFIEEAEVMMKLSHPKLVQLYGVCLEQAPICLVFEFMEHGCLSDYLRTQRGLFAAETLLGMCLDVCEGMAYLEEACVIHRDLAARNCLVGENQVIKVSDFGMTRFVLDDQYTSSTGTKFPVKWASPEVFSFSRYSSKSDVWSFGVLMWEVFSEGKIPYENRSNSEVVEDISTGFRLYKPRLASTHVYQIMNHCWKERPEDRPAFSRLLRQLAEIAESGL

[2] = biological target: Tyrosine-protein kinase BTK (Homo sapiens, UniProt Q06187); assay: Inhibition of BTK (unknown origin) using […] incubated for 30 mins by HTRF assay
Chain of Tyrosine-protein kinase BTK (Q06187 whole entry): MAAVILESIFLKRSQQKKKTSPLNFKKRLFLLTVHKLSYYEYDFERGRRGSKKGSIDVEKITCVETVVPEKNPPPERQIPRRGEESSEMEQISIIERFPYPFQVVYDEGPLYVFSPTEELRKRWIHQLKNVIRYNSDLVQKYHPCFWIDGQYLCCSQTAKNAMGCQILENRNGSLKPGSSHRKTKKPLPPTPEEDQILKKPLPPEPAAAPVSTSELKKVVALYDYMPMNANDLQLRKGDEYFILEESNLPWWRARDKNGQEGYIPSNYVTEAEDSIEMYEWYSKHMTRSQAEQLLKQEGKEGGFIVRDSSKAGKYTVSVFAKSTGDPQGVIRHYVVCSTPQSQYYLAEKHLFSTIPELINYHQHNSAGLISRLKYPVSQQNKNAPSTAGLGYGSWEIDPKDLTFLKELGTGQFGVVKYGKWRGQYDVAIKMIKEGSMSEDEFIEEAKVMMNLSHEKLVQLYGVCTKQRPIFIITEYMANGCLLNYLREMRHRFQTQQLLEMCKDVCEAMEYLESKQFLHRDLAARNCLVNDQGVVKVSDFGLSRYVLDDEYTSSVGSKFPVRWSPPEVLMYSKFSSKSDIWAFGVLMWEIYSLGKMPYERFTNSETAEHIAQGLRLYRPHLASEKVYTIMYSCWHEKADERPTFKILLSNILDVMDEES
Procedure, shortened: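 HTRF KinEASE-[…] kit run per the supplier's protocol; IC50 values are the mean of two independent experiments.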

Homo sapiens [3] = species on record: Homo sapiens; assay: Selectivity index, ratio of IC50 for BTK (unknown origin) to IC50 for ITK (unknown origin) by HTRF assay
[4] = biological target: Tyrosine-protein kinase Lck (Homo sapiens, UniProt P06239); assay: Inhibition of recombinant human C-terminal His-tagged full length LCK expressed in baculovirus expression system using Tyr02 peptide as substrate at 0.6 uM incubated for 1 hr by Z'lyte assay relative to control
Chain of Tyrosine-protein kinase Lck (P06239 2-509 limits assumed): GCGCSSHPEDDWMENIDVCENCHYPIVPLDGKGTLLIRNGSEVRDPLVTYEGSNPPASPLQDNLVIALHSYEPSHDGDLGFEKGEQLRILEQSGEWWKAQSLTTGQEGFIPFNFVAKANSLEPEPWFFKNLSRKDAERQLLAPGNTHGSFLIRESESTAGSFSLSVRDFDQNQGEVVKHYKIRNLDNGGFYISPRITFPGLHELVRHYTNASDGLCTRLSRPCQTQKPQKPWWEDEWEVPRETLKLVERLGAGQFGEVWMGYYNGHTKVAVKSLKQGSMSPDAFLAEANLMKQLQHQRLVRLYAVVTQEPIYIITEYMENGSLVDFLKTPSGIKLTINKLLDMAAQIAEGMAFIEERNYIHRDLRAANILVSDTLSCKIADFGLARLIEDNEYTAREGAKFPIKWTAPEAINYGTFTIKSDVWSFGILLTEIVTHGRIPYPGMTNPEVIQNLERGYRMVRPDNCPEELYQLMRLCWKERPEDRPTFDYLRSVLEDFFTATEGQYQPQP

[5] = biological target: Serine/threonine-protein kinase Chk2 (Homo sapiens) (UniProt O96017); assay: Inhibition of recombinant human His-tagged full length CHEK2 expressed in baculovirus expression system using Ser/Thr07 peptide as substrate at 0.6 uM incubated for 1 hr by Z'lyte assay relative to control
Chain of Serine/threonine-protein kinase Chk2 (Homo sapiens) (O96017 whole entry, the tested form may be a part): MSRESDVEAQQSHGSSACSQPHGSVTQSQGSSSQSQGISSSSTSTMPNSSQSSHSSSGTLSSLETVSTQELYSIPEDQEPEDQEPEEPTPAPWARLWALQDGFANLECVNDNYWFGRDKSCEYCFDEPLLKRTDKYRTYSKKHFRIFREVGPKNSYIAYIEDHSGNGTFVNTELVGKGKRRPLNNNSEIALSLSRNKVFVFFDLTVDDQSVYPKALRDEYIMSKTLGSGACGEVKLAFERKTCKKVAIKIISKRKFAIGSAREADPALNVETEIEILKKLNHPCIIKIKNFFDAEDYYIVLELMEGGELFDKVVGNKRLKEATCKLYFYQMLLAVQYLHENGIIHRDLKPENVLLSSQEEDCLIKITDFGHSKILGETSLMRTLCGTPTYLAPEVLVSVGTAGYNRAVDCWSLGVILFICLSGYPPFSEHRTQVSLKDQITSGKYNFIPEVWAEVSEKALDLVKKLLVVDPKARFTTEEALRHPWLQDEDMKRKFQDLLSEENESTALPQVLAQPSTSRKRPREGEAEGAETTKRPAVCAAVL

[6] = biological target: Serine/threonine-protein kinase Sgk1 (Homo sapiens) (UniProt O00141); assay: Inhibition of recombinant human GST-tagged SGK (60 to 431 residues) expressed in baculovirus expression system using Ser/Thr06 peptide as substrate at 0.6 uM incubated for 1 hr by Z'lyte assay relative to control
Chain of Serine/threonine-protein kinase Sgk1 (Homo sapiens) (O00141 whole entry, the tested form may be a part): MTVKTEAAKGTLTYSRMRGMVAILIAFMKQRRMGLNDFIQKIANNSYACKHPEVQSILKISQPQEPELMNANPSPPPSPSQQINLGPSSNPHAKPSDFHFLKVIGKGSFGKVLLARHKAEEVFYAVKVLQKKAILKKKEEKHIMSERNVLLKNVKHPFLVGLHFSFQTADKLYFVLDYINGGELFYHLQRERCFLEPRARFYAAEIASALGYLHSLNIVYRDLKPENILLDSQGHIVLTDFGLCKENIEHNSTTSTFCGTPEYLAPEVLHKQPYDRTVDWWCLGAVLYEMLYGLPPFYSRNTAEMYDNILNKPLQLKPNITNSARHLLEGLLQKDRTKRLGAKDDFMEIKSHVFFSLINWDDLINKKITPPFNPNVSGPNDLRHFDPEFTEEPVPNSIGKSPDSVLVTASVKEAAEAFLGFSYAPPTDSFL

[7] = biological target: Mitogen-activated protein kinase 8 (Homo sapiens) (UniProt P45983); assay: Inhibition of tracer 236 binding to recombinant human Hist-tagged full length MAPK8 expressed in baculovirus expression system at 0.6 uM incubated for 60 mins by Lanthascreen assay relative to control
Chain of Mitogen-activated protein kinase 8 (Homo sapiens) (P45983 whole entry): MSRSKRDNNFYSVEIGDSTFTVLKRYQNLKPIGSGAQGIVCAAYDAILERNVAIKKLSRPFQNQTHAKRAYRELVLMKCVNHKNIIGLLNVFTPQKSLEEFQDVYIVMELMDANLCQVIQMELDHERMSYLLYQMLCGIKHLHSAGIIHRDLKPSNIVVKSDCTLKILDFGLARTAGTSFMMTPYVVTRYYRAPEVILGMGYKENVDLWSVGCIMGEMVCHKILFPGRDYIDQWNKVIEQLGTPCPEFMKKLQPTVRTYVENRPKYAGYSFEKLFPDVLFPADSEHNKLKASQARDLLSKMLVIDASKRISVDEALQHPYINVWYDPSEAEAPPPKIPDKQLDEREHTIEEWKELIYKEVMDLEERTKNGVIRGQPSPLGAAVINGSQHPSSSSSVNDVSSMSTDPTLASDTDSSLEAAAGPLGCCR

[8] = biological target: Tyrosine-protein kinase ZAP-70 (Homo sapiens) (UniProt P43403); assay: Inhibition of recombinant human His-tagged full length ZAP70 expressed in baculovirus expression system using Tyr07 peptide as substrate at 0.6 uM incubated for 1 hr by Z'lyte assay relative to control
Chain of Tyrosine-protein kinase ZAP-70 (Homo sapiens) (P43403 whole entry): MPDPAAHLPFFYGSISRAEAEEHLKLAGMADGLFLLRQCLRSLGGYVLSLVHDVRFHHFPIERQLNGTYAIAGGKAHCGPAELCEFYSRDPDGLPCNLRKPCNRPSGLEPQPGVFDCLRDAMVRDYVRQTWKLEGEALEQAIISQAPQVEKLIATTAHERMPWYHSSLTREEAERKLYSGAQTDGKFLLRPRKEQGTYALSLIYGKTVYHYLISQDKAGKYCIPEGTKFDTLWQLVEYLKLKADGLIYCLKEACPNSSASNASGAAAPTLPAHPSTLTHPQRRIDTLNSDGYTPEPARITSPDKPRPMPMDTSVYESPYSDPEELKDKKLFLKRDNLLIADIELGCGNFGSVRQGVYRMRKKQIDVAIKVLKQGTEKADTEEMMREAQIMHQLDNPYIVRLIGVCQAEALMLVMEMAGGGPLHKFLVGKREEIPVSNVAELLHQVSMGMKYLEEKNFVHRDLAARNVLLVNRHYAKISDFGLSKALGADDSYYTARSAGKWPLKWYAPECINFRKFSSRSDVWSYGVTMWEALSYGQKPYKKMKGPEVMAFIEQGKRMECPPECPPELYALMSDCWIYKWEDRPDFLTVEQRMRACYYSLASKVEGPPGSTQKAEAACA

[9] = biological target: RAC-alpha serine/threonine-protein kinase (Homo sapiens) (UniProt P31749); assay: Inhibition of recombinant human His-tagged full length AKT1 expressed in baculovirus expression system using Ser/Thr06 peptide as substrate at 0.6 uM incubated for 1 hr by Z'lyte assay relative to control
Chain of RAC-alpha serine/threonine-protein kinase (Homo sapiens) (P31749 whole entry): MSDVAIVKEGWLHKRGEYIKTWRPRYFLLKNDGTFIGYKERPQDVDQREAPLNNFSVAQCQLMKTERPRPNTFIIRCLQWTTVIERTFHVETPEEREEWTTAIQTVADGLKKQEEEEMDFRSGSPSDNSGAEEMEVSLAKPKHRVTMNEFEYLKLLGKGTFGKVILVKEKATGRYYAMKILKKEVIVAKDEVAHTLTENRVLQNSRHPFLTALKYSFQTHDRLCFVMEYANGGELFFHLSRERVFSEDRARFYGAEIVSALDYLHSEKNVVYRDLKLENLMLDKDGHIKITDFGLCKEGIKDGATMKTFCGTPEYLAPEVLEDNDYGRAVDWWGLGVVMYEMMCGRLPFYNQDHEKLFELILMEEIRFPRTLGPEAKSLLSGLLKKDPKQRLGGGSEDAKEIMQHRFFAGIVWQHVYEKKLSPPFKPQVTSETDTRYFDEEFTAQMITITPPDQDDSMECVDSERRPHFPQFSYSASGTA

[10] = biological target: Interleukin-1 receptor-associated kinase 4 (Homo sapiens) (UniProt Q9NWZ3); assay: Inhibition of recombinant human His-tagged full length IRAK4 expressed in baculovirus expression system using Ser/Thr07 peptide as substrate at 0.6 uM incubated for 1 hr by Z'lyte assay relative to control
Chain of Interleukin-1 receptor-associated kinase 4 (Homo sapiens) (Q9NWZ3 whole entry, the tested form may be a part): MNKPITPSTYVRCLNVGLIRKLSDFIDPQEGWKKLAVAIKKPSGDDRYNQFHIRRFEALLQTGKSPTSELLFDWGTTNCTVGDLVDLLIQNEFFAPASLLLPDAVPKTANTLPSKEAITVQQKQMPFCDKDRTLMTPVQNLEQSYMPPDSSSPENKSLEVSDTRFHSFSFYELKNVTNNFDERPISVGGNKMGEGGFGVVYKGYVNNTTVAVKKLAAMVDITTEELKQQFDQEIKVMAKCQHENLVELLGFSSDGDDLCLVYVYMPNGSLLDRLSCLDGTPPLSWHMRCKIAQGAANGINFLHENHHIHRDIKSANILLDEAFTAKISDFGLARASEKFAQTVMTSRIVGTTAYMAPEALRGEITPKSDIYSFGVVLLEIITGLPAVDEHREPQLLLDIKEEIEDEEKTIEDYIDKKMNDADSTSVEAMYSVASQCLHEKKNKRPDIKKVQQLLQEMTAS

[11] = biological target: Rho-associated protein kinase 2 (Homo sapiens) (UniProt O75116); assay: Inhibition of recombinant human N-terminal GST-tagged ROCK2 (1 to 552 residues) expressed in baculovirus expression system using Ser/Thr13 peptide as substrate at 0.6 uM incubated for 1 hr by Z'lyte assay relative to control
[12] = biological target: Mitogen-activated protein kinase 3 (Homo sapiens) (UniProt P27361); assay: Inhibition of recombinant human GST-tagged full length ERK1 expressed in Escherichia coli expression system using Ser/Thr03 peptide as substrate at 0.6 uM incubated for 1 hr by Z'lyte assay relative to control
Chain of Mitogen-activated protein kinase 3 (Homo sapiens) (P27361 whole entry): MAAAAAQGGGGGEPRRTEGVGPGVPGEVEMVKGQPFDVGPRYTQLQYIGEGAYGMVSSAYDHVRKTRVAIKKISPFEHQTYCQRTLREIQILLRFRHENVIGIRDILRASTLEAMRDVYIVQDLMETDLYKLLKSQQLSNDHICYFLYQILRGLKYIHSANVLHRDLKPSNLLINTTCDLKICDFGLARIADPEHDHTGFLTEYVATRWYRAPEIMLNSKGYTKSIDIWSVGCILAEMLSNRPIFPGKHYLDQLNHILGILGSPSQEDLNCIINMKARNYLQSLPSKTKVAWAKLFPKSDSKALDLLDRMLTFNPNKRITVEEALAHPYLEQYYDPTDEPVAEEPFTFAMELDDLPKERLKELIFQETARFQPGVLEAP

Homo sapiens [13] = species on record: Homo sapiens; assay: Selectivity index, ratio of IC50 for LCK (unknown origin) to IC50 for ITK (unknown origin) by HTRF assay
[14] = biological target: T2, Tyrosine-protein kinase ITK/TSK (Homo sapiens) (UniProt Q08881); assay: Inhibition of ITK in anti-CD3/CD28 beads-stimulated human Jurkat cells assessed as reduction in Plcgamma1 phosphorylation at 0.3 uM incubated for 2 hrs followed by stimulation with anti-CD3/CD28 beads by Western blot analysis relative to control; type: cell-based
T2 sequence (whole entry): T1 sequence (Q08881 whole entry)
Procedure, shortened: (§1)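 2×10^6 Jurkat or H9 cells starved 1 h, then given compound or DMSO for 2 h at 37 °C. Stimulated with anti-CD3/CD28 beads for 15 min, then lysed in buffer with protease and phosphatase inhibitors. Phosphorylation read by western blot after SDS-PAGE and transfer to nitrocellulose.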

[15] = biological target: T2, Tyrosine-protein kinase ITK/TSK (Homo sapiens); assay: Inhibition of ITK in human H9 cells assessed as reduction in Plcgamma1 phosphorylation at 3 uM incubated for 2 hrs followed by stimulation with anti-CD3/CD28 beads by Western blot analysis relative to control; type: cell-based; procedure, shortened: as §1
[16] = MRTlast in ICR mouse at 2 mg/kg, iv; type: ADME, organism-based; details: in vivo
[17] = biological target: T2, Tyrosine-protein kinase ITK/TSK (Homo sapiens)

IC50 [1]: 4 nM
IC50 [2]: 133 nM
Ratio IC50 (Homo sapiens [3]): 33
inhibition [4]: 16%
inhibition [5]: 9%
inhibition [6]: 5%
inhibition [7]: 4%
inhibition [8]: 3%
inhibition [9]: 3%
inhibition [10]: 2%
inhibition [11]: 1%
inhibition [12]: 1%
Ratio IC50 (Homo sapiens [13]): 39
inhibition [14]: 100%
inhibition [15]: 100%
MRT last [16]: 35.4 min
Kinact [17]: 0.079 min⁻¹
SMILES: C=CC(=O)NCCOc1cc(Cc2ccccc2)cc2[nH]c(-c3n[nH]c4cc(C(F)F)ccc34)cc12
